Assays:
[1] = system: Human immunodeficiency virus 1; assay: Antiviral activity against Human immunodeficiency virus 1 isolate 35 harboring Gag-capsid V159I, I223T, N252S, A326S/A, A340G and G357S mutant gene and protease I15V, G16E, E35D, S37N, L63H and I72V mutant gene infected in human MT-2 cells by XTT-assay relative to wild-type; assay type: functional, MT2
How it was run: (§1)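 Patient Gag-protease (SfoI-XmaI) fragments were ligated into the pXXLAI backbone, with colonies pooled to keep quasispecies. Virus came from 293T transfection, harvested at 2 days. MT-2 infection at 37°C used an input giving XTT signal-to-noise of 2.5–4.0 (≈MOI 0.001). Cells at ≈17,000/well with drug dilutions, 5 days, 37°C; XTT 1 h, A450–650. EC50 from % cell death; fold change vs wild-type LAI.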

[2] = system: Human immunodeficiency virus 1; assay: Antiviral activity against Human immunodeficiency virus 1 isolate 3 harboring Gag-capsid I138L, A146P, I147L, V159I, S176A, V215L, H219Q/H, T242N, G248A, T280V, A340G and G357S mutant gene and protease L10I, T31S/T, V32I, M36I/M, S37C, R41K, M46I, F53L, I54V, R57K, L63P, I64V, A71V, V82A and L90M mutant gene infected in human MT-2 cells by XTT-assay relative to wild-type; assay type: functional, MT2; how it was run: as §1
[3] = system: Human immunodeficiency virus 1; assay: Antiviral activity against Human immunodeficiency virus 1 isolate 2 harboring Gag-capsid A146P, S173A, V215L, H219P, E230D, N252S, R264K, L268M and A340G mutant gene and protease L10I, I15V, K20R, M36I, S37N, M46I, L63P, T80A, V82A, N83H, I84V, I85T and L90M mutant gene infected in human MT-2 cells by XTT-assay relative to wild-type; assay type: functional, MT2; how it was run: as §1
[4] = system: Human immunodeficiency virus 1; assay: Antiviral activity against Human immunodeficiency virus 1 isolate 23 harboring Gag-capsid I138L, V215L, E319D, A340G, G357S and V362I mutant gene and protease L10V, V11L, V32I, L33F, E34Q, E35D, M36L, S37T, M46I, I47V, G48V, I54M, I62V, L63P, I64V, I72V, T74S, V77I, V82A, I84V and T91S mutant gene infected in human MT-2 cells by XTT-assay relative to wild-type; assay type: functional, MT2; how it was run: as §1
[5] = system: Human immunodeficiency virus 1; assay: Antiviral activity against Human immunodeficiency virus 1 isolate 21 harboring Gag-capsid I138L, A146P, I147L/I, V159I/V, E211D, V215L, N252H/N, R286K/R and K331R/K mutant gene and protease E35D, M36I, S37N, I62V and L63C mutant gene infected in human MT-2 cells by XTT-assay relative to wild-type; assay type: functional, MT2; how it was run: as §1
[6] = system: Human immunodeficiency virus 1; assay: Antiviral activity against Human immunodeficiency virus 1 isolate 37 harboring Gag-capsid V135I, I138P, V143I, Q182H, V215L/V, V218P/A, H219Q, I223V, E230D, N252S, T280A, R286K, K302R and G357S mutant gene and protease S37D, R41K, L63P and I93L mutant gene infected in human MT-2 cells by XTT-assay relative to wild-type; assay type: functional, MT2; how it was run: as §1
[7] = system: Human immunodeficiency virus 1; assay: Antiviral activity against Human immunodeficiency virus 1 isolate 12 harboring Gag-capsid I138L E207D, V215L, V218P, H219Q, M228I, G248T, T280S, E312D, A340G, G357S and V362I mutant gene and protease S37N, I62V/I, L63P, I64L and V82I mutant gene infected in human MT-2 cells by XTT-assay relative to wild-type; assay type: functional, MT2; how it was run: as §1
[8] = system: Human immunodeficiency virus 1; assay: Antiviral activity against Human immunodeficiency virus 1 isolate 26 harboring Gag-capsid I138L, A146S, I147L, E312D, A326S, L337M, and A340G mutant gene and protease T4S, L10F, V11L, I13V, I15V, K20A, V32I, L33F, M36I, S37D, K43T, M46I, I54L, I62V, L63P, A71I, I72K, G73T, I84V,I85V, L89V and L90M mutant gene infected in human MT-2 cells by XTT-assay relative to wild-type; assay type: functional, MT2; how it was run: as §1
[9] = system: Human immunodeficiency virus 1; assay: Antiviral activity against Human immunodeficiency virus 1 isolate 22 harboring Gag-capsid V215L, H219Q, I223V, N252S, P255A, L268M and A340G mutant gene and Protease L19I, E35D, M36I, S37N, L63P, V77I and I93L mutant gene infected in human MT-2 cells by XTT-assay relative to wild-type; assay type: functional, MT2; how it was run: as §1
[10] = system: Human immunodeficiency virus 1; assay: Antiviral activity against Human immunodeficiency virus 1 isolate 5 harboring Gag-capsid I138M, V159I, T280V and S310T mutant gene and protease I13V, D30N, L33I, E35D, M36I, S37N, M46I/L, I54V, I62V, L63P, I66M/I, A71N/T, I72T/I, V82L/V, N88D, L90M and I93L/I mutant gene infected in human MT-2 cells by XTT-assay relative to wild-type; assay type: functional, MT2; how it was run: as §1
[11] = system: Human immunodeficiency virus 1; assay: Antiviral activity against antiretroviral-pretreated PI-resistant Human immunodeficiency virus 1 isolate 10 harboring deletion at T371 of Gag-SP-1 and Gag-Sp-1 V370I, S373P and I376V mutant gene infected in human MT-2 cells by XTT assay relative to wild-type; assay type: functional, MT2
How it was run: (§2)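 Patient-derived Gag fragments were pooled as bacterial colonies to keep quasispecies diversity and ligated into the pXXLAI (HIV-1 LAI) backbone. Virus was made by transfecting 293T cells and harvesting supernatant 2 days later. MT-2 cells were infected at 37°C with an inoculum titrated to give an XTT signal-to-noise of 2.5–4.0. Cells were plated into drug dilutions, incubated 5 days at 37°C, and read by XTT absorbance (450−650 nm). EC50 was taken from percent cell death and expressed as fold change versus wild-type LAI.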

[12] = system: Human immunodeficiency virus 1; assay: Antiviral activity against Human immunodeficiency virus 1 isolate 6 harboring Gag-SP-1 S373 and A374 mutant infected in human MT-2 cells by XTT-assay relative to wild-type; assay type: functional, MT2; how it was run: as §1
[13] = system: Human immunodeficiency virus 1; assay: Antiviral activity against antiretroviral-pretreated PI-resistant Human immunodeficiency virus 1 isolate 9 harboring Gag-SP1 T375N and I376V mutant gene infected in human MT-2 cells by XTT assay relative to wild-type; assay type: functional, MT2; how it was run: as §2
[14] = system: Human immunodeficiency virus 1; assay: Antiviral activity against antiretroviral-pretreated PI-resistant Human immunodeficiency virus 1 isolate 1 harboring Gag-Sp-1 S368C, V370A and A374N mutant gene deletion at T371 in Gag-SP-1 infected in human MT-2 cells by XTT assay relative to wild-type; assay type: functional, MT2; how it was run: as §2
[15] = system: Human immunodeficiency virus 1; assay: Antiviral activity against antiretroviral-pretreated PI-resistant Human immunodeficiency virus 1 isolate 4 harboring Gag-capsid G357S mutant gene and Gag-Sp-1 N372A, A374T and T375N mutant gene infected in human MT-2 cells by XTT assay relative to wild-type
[16] = system: Human immunodeficiency virus 1; assay: Antiviral activity against Human immunodeficiency virus 1 isolate 38 harboring Gag-SP1 V370A, N372S/G, S373P/T/Q/K, A374A/G/T/S, T375A and I376M mutant gene infected in human MT-2 cells by XTT assay relative to wild-type; assay type: functional, MT2; how it was run: as §1
[17] = system: Human immunodeficiency virus 1; assay: Antiviral activity against antiretroviral-pretreated PI-resistant Human immunodeficiency virus 1 isolate 5 harboring Gag-SP1 Q369H and T375N mutant gene infected in human MT-2 cells by XTT assay relative to wild-type; assay type: functional, MT2; how it was run: as §2
[18] = system: Human immunodeficiency virus 1; assay: Antiviral activity against Human immunodeficiency virus 1 isolate 36 harboring Gag-SP1 […], A374N and T375A mutant gene infected in human MT-2 cells by XTT assay relative to wild-type; assay type: functional, MT2; how it was run: as §1
[19] = system: Human immunodeficiency virus 1; assay: Antiviral activity against antiretroviral-pretreated PI-resistant Human immunodeficiency virus 1 isolate 20 harboring Gag-capsid G357S mutant gene and Gag-SP1 Q369H and I376V mutant gene infected in human MT-2 cells by XTT assay relative to wild-type; assay type: functional, MT2; how it was run: as §2
[20] = system: Human immunodeficiency virus 1; assay: Antiviral activity against antiretroviral-pretreated PI-resistant Human immunodeficiency virus 1 isolate 29 harboring Gag-SP-1 T375A mutant gene infected in human MT-2 cells by XTT assay relative to wild-type; assay type: functional, MT2; how it was run: as §2

Row | Structure (SMILES) | fold change (FC) [1] | fold change (FC) [2] | fold change (FC) [3] | fold change (FC) [4] | fold change (FC) [5] | fold change (FC) [6] | fold change (FC) [7] | fold change (FC) [8] | fold change (FC) [9] | fold change (FC) [10] | fold change (FC) [11] | fold change (FC) [12] | fold change (FC) [13] | fold change (FC) [14] | fold change (FC) [15] | fold change (FC) [16] | fold change (FC) [17] | fold change (FC) [18] | fold change (FC) [19] | fold change (FC) [20]
1 | COC(=O)N[C@H](C(=O)N[C@@H](Cc1ccccc1)[C@@H](O)CN(Cc1ccc(-c2ccccn2)cc1)NC(=O)[C@@H](NC(=O)OC)C(C)(C)C)C(C)(C)C [ATAZANAVIR] | 0.9 | 15.1 | 10.7 | 521 | 0.8 | 0.9 | 1.2 | 571 | 1.3 | 63.2 | – | – | – | – | – | – | – | – | – | –
2 | C=C(C)[C@@H]1CC[C@]2(C(=O)O)CC[C@]3(C)[C@H](CC[C@@H]4[C@@]5(C)CC[C@H](OC(=O)CC(C)(C)C(=O)O)C(C)(C)[C@@H]5CC[C@]43C)[C@@H]12 [BEVIRIMAT] | – | – | – | – | – | – | – | – | – | – | >100 | >100 | 4.7 | >100 | >100 | >100 | 2.2 | 1.8 | 2.1 | >100
3 | Cc1cccc(C)c1OCC(=O)N[C@@H](Cc1ccccc1)[C@@H](O)C[C@H](Cc1ccccc1)NC(=O)[C@H](C(C)C)N1CCCNC1=O [LOPINAVIR] | 1 | 13 | 15.5 | 203 | 0.6 | 0.8 | 1.1 | 46.5 | 0.9 | 12.1 | – | – | – | – | – | – | – | – | – | –

Reference: ChEMBL document CHEMBL1275586, “Phenotypic susceptibility to bevirimat in isolates from HIV-1-infected patients without prior exposure to bevirimat” (Antimicrob Agents Chemother, 2010)
